Experimental data of several laboratories.

Structure (SMILES) | cell line | test | conditions | quantity | result
CC(C)(O)[C@H]1CC[C@H](Nc2ccc3ncc(-c4cccc(C(F)(F)F)c4)n3n2)CC1 | T24 | colony formation |  | EC50 | 1.1 µM
FC1CCN(C2(CNCc3ccc(-c4ccccc4Cl)o3)COC2)C1 (stereo not drawn) | A 172 | cell growth or viability | 30 µM, 48 h | viability | 60.4%
CC(C)C[C@H](NC(=O)[C@H](Cc1ccccc1)NC(=O)c1cnccn1)B(O)O | A 172 | cell growth or viability, ATP luminescence |  | IC50 | 0.0087 µM
c1cc2cc(CNCC3(N4CCCC4)COC3)ccc2[nH]1 | A 172 | cell growth or viability | 30 µM, 48 h | viability | 97.6%
COc1ccc(-c2ccc(-c3ccc(C(=N)N)nc3)s2)cc1 | RXF 393 | cell growth or viability |  | GI50 | 1.77 µM
C[C@@H](Oc1cc(-c2cnn(C3CCNCC3)c2)cnc1N)c1c(Cl)ccc(F)c1Cl | NCI-H2228 | cell growth or viability, MTT | 0.2 µg/mL, 72 h | inhibition | 64.4%
Cc1cccc2cc(CNCC3(N4CCCC4)COC3)cnc12 | A 172 | cell growth or viability | 30 µM, 48 h | viability | 92.6%
Cc1ccc(C(CS(=O)(=O)c2ccccc2)=NNc2nc(-c3ccc(OCCCCOc4ccc(-c5csc(NN=C(CS(=O)(=O)c6ccccc6)c6ccc(C)cc6)n5)cc4)cc3)cs2)cc1 | SK-MEL-23 | cell growth or viability, MTT | 6.3 µM, 48 h | viability | 58.6%
NCCOc1cc(NC(=O)c2cccc(C(=O)Nc3cc(OCCN)c4ccccc4n3)n2)nc2ccccc12 | HT-1080 | cell growth or viability, ATP luminescence | 72 h | IC50 | 0.3 µM
Clc1ccccc1-c1ccc(CNCC2(N3CCCC3)COC2)o1 | A 172 | cell growth or viability | 30 µM, 48 h | viability | 70.6%
Cc1ccc(C(CS(=O)(=O)c2ccccc2)=NNc2nc(C)c(N=Nc3cccc(C)c3)s2)cc1 | SK-MEL-23 | cell growth or viability, MTT | 0.4 µM, 48 h | viability | 65.4%
Cc1cc(Nc2ncc(Cl)c(Nc3ccccc3S(=O)(=O)C(C)C)n2)c(OC(C)C)cc1C1CCNCC1 | NCI-H2228 | cell growth or viability, MTT | 1 µg/mL, 72 h | inhibition | 80%
Cc1ccc(C(CS(=O)(=O)c2ccccc2)=NNC2=NC(=O)C(=NNc3ccc([N+](=O)[O-])cc3)S2)cc1 | SK-MEL-23 | cell growth or viability, MTT | 0.4 µM, 48 h | viability | 75.9%
c1cc2c(cc1CNCC1(N3CCCC3)COC1)OCCO2 | A 172 | cell growth or viability | 30 µM, 48 h | viability | 96.6%
NC(=S)NN=C(CS(=O)(=O)c1ccccc1)c1ccc(F)cc1 | SK-MEL-23 | cell growth or viability, MTT | 25 µM, 48 h | viability | 45.4%
Cn1nnc2c(C(N)=O)ncn2c1=O | SNU-16 | cell growth or viability |  | EC50 | 185 µM
Cc1ccc(C(CS(=O)(=O)c2ccccc2)=NN=C2N=C(c3ccc(Br)cc3)CS2)cc1 | SK-MEL-23 | cell growth or viability, MTT | 100 µM, 48 h | viability | 45.7%
NCCOc1cc(NC(=O)c2cc(OCc3c[nH]nn3)cc(C(=O)Nc3cc(OCCN)c4ccccc4n3)n2)nc2ccccc12 | HT-1080 | cell growth or viability, ATP luminescence | 72 h | IC50 | 13.5 µM
